PAFAH1B2 inh – PAFAH1B2 enzyme inhibitors, primary screen, biochemical, fluorescence polarization, human | hit rate 1.2% among 340,000 | Platelet-activating factor acetylhydrolase IB subunit alpha2 (Homo sapiens), P68402 | recombinant PAFAH1B2, FP-rhodamine activity probe | inhibition, % at 3.39 µM;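 active = inhibition above the mean of all tested compounds plus 3 SD, cut at about 24% in these data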
PAFAH1B3 FP inh – PAFAH1B3 enzyme inhibitors, primary screen, biochemical, fluorescence polarization, human; Platelet-activating factor acetylhydrolase IB subunit alpha1 (Homo sapiens), Q15102; recombinant PAFAH1B3, FP-rhodamine probe; inhibition, % at 3.39 µM; hit rate 0.28% among 340,000;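 active = inhibition above the screen-wide average of all tested compounds plus 3 SD, cut at about 25% in these data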
PAFAH2 FP inh – PAFAH2 enzyme inhibitors, primary screen, biochemical, fluorescence polarization, human | recombinant PAFAH2, FP-rhodamine activity probe | inhibition, % at 3.39 µM | hit rate 0.99% among 340,000 | AID 492956, 2010;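 active = inhibition above the mean over all tested compounds plus 3 SD, cut at about 30% in these data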;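 also: inhibitors block probe labeling of enzyme so polarization drops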
Apaf1 inhib – inhibitors of human Apaf-1 apoptosome, primary screen, biochemical, DEVD-Rh110 fluorescence, uHTS. Apoptotic protease-activating factor 1 (Homo sapiens), O14727. reconstituted apoptosome caspase-3 activity. inhibition, % at 20 µM. hit rate 0.71% among 330,000. AID 489030, 2010; active = inhibition of at least 40% at 20 µM
Target sequence (O14727 whole entry, looked up): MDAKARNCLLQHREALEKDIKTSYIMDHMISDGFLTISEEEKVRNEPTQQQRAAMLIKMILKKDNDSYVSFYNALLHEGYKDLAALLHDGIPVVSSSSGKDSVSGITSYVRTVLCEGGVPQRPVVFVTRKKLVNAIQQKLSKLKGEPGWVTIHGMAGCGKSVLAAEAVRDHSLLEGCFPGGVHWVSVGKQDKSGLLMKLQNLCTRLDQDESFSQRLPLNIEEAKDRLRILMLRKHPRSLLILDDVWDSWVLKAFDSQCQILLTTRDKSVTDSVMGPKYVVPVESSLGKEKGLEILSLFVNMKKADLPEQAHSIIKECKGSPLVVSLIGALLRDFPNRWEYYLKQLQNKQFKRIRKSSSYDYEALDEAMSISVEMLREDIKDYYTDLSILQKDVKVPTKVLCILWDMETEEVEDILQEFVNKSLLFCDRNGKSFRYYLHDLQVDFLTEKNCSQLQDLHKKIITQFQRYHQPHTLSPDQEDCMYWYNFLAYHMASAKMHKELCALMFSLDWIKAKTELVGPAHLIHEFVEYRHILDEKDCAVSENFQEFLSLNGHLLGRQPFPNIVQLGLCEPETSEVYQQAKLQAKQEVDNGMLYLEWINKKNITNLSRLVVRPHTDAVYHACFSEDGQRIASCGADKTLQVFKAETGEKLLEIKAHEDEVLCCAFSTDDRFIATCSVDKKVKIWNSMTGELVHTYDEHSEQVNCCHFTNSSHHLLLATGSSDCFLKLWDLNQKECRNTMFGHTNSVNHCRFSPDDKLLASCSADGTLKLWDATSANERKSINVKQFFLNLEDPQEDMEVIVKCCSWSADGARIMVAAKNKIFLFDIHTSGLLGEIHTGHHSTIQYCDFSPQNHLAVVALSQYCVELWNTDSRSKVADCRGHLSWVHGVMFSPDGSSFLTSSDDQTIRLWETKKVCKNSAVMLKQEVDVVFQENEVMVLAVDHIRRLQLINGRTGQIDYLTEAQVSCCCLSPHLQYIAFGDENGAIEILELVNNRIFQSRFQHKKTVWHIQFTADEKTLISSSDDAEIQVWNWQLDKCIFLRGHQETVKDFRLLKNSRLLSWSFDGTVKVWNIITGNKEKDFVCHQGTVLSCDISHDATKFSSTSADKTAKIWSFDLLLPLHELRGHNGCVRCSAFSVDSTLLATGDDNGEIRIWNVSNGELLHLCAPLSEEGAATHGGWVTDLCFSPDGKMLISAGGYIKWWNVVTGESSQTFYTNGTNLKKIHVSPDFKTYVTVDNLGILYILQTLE
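Material: biochemical Apaf-1 apoptosome reconstitution. Medium: Hepes buffer, pH 7.5. Also added: cytochrome c activation, bis-DEVD rhodamine 110 substrate. Timing: 30 min compound preincubation, 50 min activation, room temperature. Measured by: rhodamine 110 fluorescence at Ex 480/Em 540 nm.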
pPAFAH FP inh – pPAFAH enzyme inhibitors, primary screen, biochemical, fluorescence polarization, human. inhibition, % at 3.39 µM. recombinant pPAFAH, FP-rhodamine probe fluorescence polarization. hit rate 1.5% among 330,000. Platelet-activating factor acetylhydrolase (Homo sapiens), Q13093;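 active = inhibition above the mean inhibition across the screen plus 3 SD, cut at about 25% in these data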;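 also: inhibitors block binding of the rhodamine activity-based probe so polarization drops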
A number is an active result; – = inactive; · = not tested or not shown. A selection: hits, their analogues and other compounds. The true share with any hit is near 3.1%.

SMILES	PAFAH1B2 inh	PAFAH1B3 FP inh	PAFAH2 FP inh	Apaf1 inhib	pPAFAH FP inh
CC1(C)C(=O)N(c2ccccc2)C1c1ccccc1O (configuration not stated)	52.1	–	–	–	–
CCOC(=O)CSc1ncc(-c2ccc([N+](=O)[O-])cc2)[nH]1	–	–	–	–	31
CCN(c1cccc(C)c1)S(=O)(=O)c1c(C)[nH]c(C)c1C(=O)N1CCCCC1	–	–	–	–	–
CCCCCC[N+](C)(C)CCSSCC[N+](C)(C)CCCCCC	–	–	–	–	–
COc1ccc(NC(=O)O/N=C/c2ccc(Br)cc2)cc1	46	–	–	–	–
Cc1cccc(Oc2sc(C(=O)c3ccccc3)c(N)c2C#N)c1	–	–	–	–	26
CC1=NN(c2ccccc2)C(=O)/C1=C\c1cc(C)n(C)c1C	–	–	–	–	–
Cc1c(C)n(CCc2ccccc2)c2ncnc(NCCCN(C)C)c12	–	–	–	–	–
Cc1ccc(-n2cccc2/C=C2\C(=N)N3N=C(c4ccco4)SC3=NC2=O)cc1	31.7	–	–	–	–
NC(=O)C1(N2CCCCC2)CCN(CC(=O)Nc2ccc(Oc3ccccc3)cc2)CC1	–	–	–	–	28
Cc1occc1C(=O)O/N=C(\N)c1ccc(Cl)cc1	34	–	–	–	–
CCOc1ccc(OCCC(=O)OCC(=O)Nc2ccc(Cl)cn2)cc1	–	–	–	–	24.7
Cc1cc(C)n(CC(C)Nc2nc3nonc3nc2N2CCCCC2)n1 (configuration not stated)	–	–	–	–	–
Cc1c(N=Nc2ccc(O)cc2)c(=O)n(-c2ccccc2)n1C	–	–	–	–	–
COc1cc(/C=C/C(=O)OCC(=O)NCc2ccc3c(c2)OCO3)cc(OC)c1OC	–	–	–	–	–
CCN(C(=O)CSc1ccccn1)C1CCCCC1	–	–	–	–	–
COc1ccc(Br)c(C(=O)OCC(=O)N2CCc3ccccc32)c1	–	–	–	–	–
Cc1ccc(NC(=O)c2ccc(Cl)c(S(=O)(=O)Nc3c(C)n(C)n(-c4ccccc4)c3=O)c2)cc1Cl	–	–	–	–	·
CCCCn1c(CCC(=O)O)ccc1-c1cccs1	–	–	–	–	28
O=C(COc1ccccc1[N+](=O)[O-])OCC(=O)c1ccc(Br)s1	–	–	–	–	26
CC12CC3CC(C)(C1)CC(C(=O)NNC(=O)c1ccncc1)(C3)C2	25	–	–	–	–
CCC(=O)N1CCc2cc(S(=O)(=O)NC(Cc3ccccc3)C(=O)O)ccc21 (configuration not stated)	–	–	–	–	28
O=C(Cc1ccc(Cl)cc1Cl)Nc1cccc(S(=O)(=O)Nc2ccccc2F)c1	–	–	–	–	27
CCC(C)Sc1ccc(-c2nc3cc(C)ccn3c2NC2CCCCC2)cc1 (configuration not stated)	–	–	–	–	–
Cc1cc(CNC(=O)C2(C(F)(F)F)C/C(=C\Cc3ccccc3)CCCO2)nn1C (configuration not stated)	–	–	–	–	–
SMILES	PAFAH1B2 inh	PAFAH1B3 FP inh	PAFAH2 FP inh	Apaf1 inhib	pPAFAH FP inh
COc1ccc(-n2c(SC3CCOC3=O)nc3ccccc32)cc1 (configuration not stated)	–	–	–	–	31
CC(C)C(NC(=O)c1ccc(C(C)(C)C)cc1)C(=O)NCc1ccccn1 (configuration not stated)	–	–	–	–	–
O=C(OCc1cc(Cl)ccc1OC(F)F)c1ccc([N+](=O)[O-])o1	·	·	·	66	–
COc1ccc(CN(C)S(=O)(=O)c2ccc3c(c2)OCCO3)cc1	–	–	–	–	–
O=C(Cn1ncc(Cl)c(Cl)c1=O)N1CCN(Cc2ccccc2)CC1	–	–	–	·	·
COc1ccc(C(=O)ON=C2CCN(c3ccc([N+](=O)[O-])cc3)CC2)cc1	–	–	89	–	–
CCOC(=O)c1c(NC(=O)CSc2nnc(C)s2)sc2c1CCC(CC)C2 (configuration not stated)	–	–	–	–	26
Cc1ccc(NC(=O)CSc2sc3c(O)cc(=O)[nH]c3c2C#N)c(F)c1	–	–	–	–	31
COc1cc2c(cc1OC)CN(C(=O)c1ccc(Cl)c(S(=O)(=O)N3CCCC3)c1)CC2	–	–	–	–	–
Cc1ccccc1CS(=O)(=O)Cc1ccc(C(=O)NCc2ccco2)o1	–	–	–	–	24.8
O=C(CSCc1ccc(Cl)cc1)NN=C1CCCCCC1	–	–	–	–	–
COc1ccc(C(=O)Nc2ccc(NS(=O)(=O)c3ccccc3)cc2)cc1OC	–	–	–	–	33
O=C1CC2(CCCC2)C(=O)N1CN1CCN(S(=O)(=O)c2ccc(Cl)c(Cl)c2)CC1	–	–	–	–	–
COc1ccc(Oc2nc(-c3cccnc3)nc3ccccc23)cc1	–	–	–	–	–
C=CCN1C(=O)c2ccccc2Sc2ccc(C(=O)NCC(OC)OC)cc21	–	–	–	–	–
NC(=O)COC(=O)c1ccc2c(c1)S(=O)(=O)c1ccccc1C2=O	–	–	–	–	–
O=C(Oc1ccc(-c2ccccc2)cc1)c1ccco1	32	–	–	·	·
COc1ccc(/C=N/Nc2nc(-c3cccnc3)nc3ccccc23)cc1OC	–	–	–	–	–
Cc1ccc(NC(=O)CCNS(=O)(=O)c2ccc(OC(F)(F)F)cc2)c(O)c1	–	–	–	–	–
COC(=O)c1ccc(N2CCc3ccccc32)c([N+](=O)[O-])c1	–	–	–	–	25
O=C(C[C@H]1C/C=C\CC[C@H](Cc2ccc(F)cc2)C(=O)O[C@@H](c2ccccc2)CNC1=O)N[C@@H](CO)Cc1ccccc1	25	–	–	–	–
CC(NC(=O)CCc1c[nH]c2ccccc12)c1ccccc1 (configuration not stated)	–	–	–	–	–
Cc1ccc(NS(=O)(=O)c2ccc3[nH]c(=O)[nH]c3c2)c(C)c1	–	–	–	–	28
CC(=O)Nc1ccc(C(=O)OCc2ccc(F)cc2Cl)cc1	–	–	–	–	–
Cc1ccc(-c2cc(-c3ccc(Cl)cc3)c(C#N)c(N)n2)o1	–	–	–	–	25
Nc1nn(S(=O)(=O)c2ccccc2)cc1-c1ccc([N+](=O)[O-])cc1	32.0	–	–	–	–
O=C(c1ccc(N2C(=O)c3ccccc3C2=O)cc1)N1CCCCC1	–	–	–	–	–
N#CCC(=O)c1sccc1-n1cccc1	–	–	–	–	33.6

Screening results from PubChem BioAssay.
